In ChEMBL document CHEMBL1765028 (Bioorg Med Chem, 2011):
Activity calls are given as the source filed them. The calls are words filed in the database; no cut-off is given here.

Legend:
[1] = tested on: Trypanosoma brucei rhodesiense; experiment: Antiparasitic activity against Trypanosoma brucei rhodesiense STIB900; type: functional, organism-based
How it was run: (§1)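 Compounds tested in vitro as hydrochloride salts against Plasmodium falciparum K1 or Trypanosoma brucei rhodesiense STIB900.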

[2] = Selectivity index, ratio of IC50 for rat L6 cells to IC50 for Plasmodium falciparum K1; type: toxicity, cell-based; conditions: L6 cells versus Plasmodium falciparum K1, read-out: Ratio IC50
How it was run: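 Selectivity index is IC50 for L6 rat myoblasts divided by IC50 for P. falciparum K1. Both IC50s were measured in vitro.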

L6 = experiment: Cytotoxicity against rat L6 cells; type: cell-based
How it was run: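 Cultured L6 rat myoblast cells were used to measure IC50 cytotoxicity.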

Plasmodium falciparum = experiment: Antiparasitic activity against Plasmodium falciparum K1; type: functional, organism-based; how it was run: as §1
[3] = tested on: Trypanosoma brucei rhodesiense; experiment: Antiparasitic activity against Trypanosoma brucei rhodesiense STIB900 infected in mouse assessed as mean relapse day of parasitemia at 5 mg/kg, ip for 4 days; type: functional; conditions: route intraperitoneal
How it was run: (§2)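 Acute STIB900 mouse model. Hydrochloride salts were given intraperitoneally at 5 mg/kg/day on four consecutive days. Cure is the number of mice surviving and parasite-free on day 60. Relapse is the mean day parasitemia reappears.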

[4] = Selectivity index, ratio of IC50 for rat L6 cells to IC50 for Trypanosoma brucei rhodesiense STIB900; type: toxicity, cell-based; conditions: L6 cells versus Trypanosoma brucei rhodesiense STIB900, read-out: Ratio IC50
How it was run: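 Selectivity index is IC50 for L6 rat myoblasts divided by IC50 for T. b. rhodesiense STIB900. Both IC50s were measured in vitro.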

[5] = tested on: Poly(dA-dT)oligonucleotide
[6] = tested on: Trypanosoma brucei rhodesiense; experiment: Antiparasitic activity against Trypanosoma brucei rhodesiense STIB900 infected in mouse assessed as cured at 5 mg/kg, ip for 4 days; type: functional, organism-based; design: dose 5 mg/kg; how it was run: as §2

SMILES | IC50 [1] [nM] | selectivity ratio [2] | IC50 (L6) [nM] | IC50 (Plasmodium falciparum) [nM] | Activity [3] [days] | selectivity ratio [4] | ΔTm [5] [°C] | Activity [6]
Cl.Cl.N=C(N)c1ccc(-c2ccc3cc(-c4ccc(C(=N)N)s4)[nH]c3c2)cc1 | 4 | 198 | 2200 | 11.1 | 17 | 550 | > 27 | 
Cl.Cl.N=C(N)c1ccc(-c2ccc3cc(-c4cc(C(=N)N)ccn4)[nH]c3c2)cc1 | 5 | 644 | 11600 | 18 | 24 | 2320 | > 27 | 
Cl.Cl.N=C(N)c1ccc(-c2ccc3cc(-c4cnccc4C(=N)N)[nH]c3c2)cc1 | 4 | 265 | 2600 | 9.8 | 24 | 650 | > 27 | 
Cl.Cl.N=C(N)c1ccc(-c2ccc3[nH]c(-c4ccc(C(=N)N)s4)cc3c2)cc1 | 2 | 1390 | 9900 | 7.1 | 17 | 4950 | 25.5 | 
Cl.Cl.N=C(N)c1ccc(-c2ccc3[nH]c(-c4ccc(C(=N)N)cc4)nc3c2)cc1 | 4 | 16900 | 62400 | 3.7 | 18 | 15600 | > 27 | inactive
N=C(N)c1ccc(-c2ccc(-c3ccc(C(=N)N)cc3)o2)cc1 [FURAMIDINE] |  |  |  |  | 20 |  |  | 
N=C(N)c1ccc(-c2ccc(-c3cc4ccc(C(=N)N)cc4[nH]3)cc2)cc1 | 2 |  | 10500 | 3.3 |  |  | > 27 | 
Cl.Cl.N=C(N)c1ccc(-c2ccc3nc(-c4ccc(C(=N)N)cc4)n(O)c3c2)cc1 | 484 | 6890 | 124000 | 18 | 8 | 256 | 12.2 | inactive
Cl.Cl.N=C(N)c1ccc(-c2ccc3cc(-c4ccc(C(=N)N)cc4)[nH]c3c2)cc1 | 3 | 653 | 3400 | 5.2 | 20 | 1130 | > 27 | inactive
N=C(N)c1ccc(-c2cc3ccc(C(=N)N)cc3[nH]2)cc1 [DAPI] | 18 |  |  |  | 17 | 48 | > 27 | 
N=C(N)c1ccc(-c2ccc(-c3nc4ccc(C(=N)N)cc4[nH]3)cc2)cc1 | 7.7 | 34000 | 17000 | 0.5 |  |  | > 27 | 
Cl.Cl.N=C(N)c1ccc(-c2ccc3cc(-c4ccc(C(=N)N)o4)[nH]c3c2)cc1 | 17 | 736 | 9200 | 12.5 | 18 | 541 | 24.9 | inactive
N=C(N)c1ccc(OCCCCCOc2ccc(C(=N)N)cc2)cc1 [PENTAMIDINE] |  |  | 46000 |  | 20 |  |  | 
Cl.Cl.Cn1c(-c2ccc(C(=N)N)cc2)nc2cc(-c3ccc(C(=N)N)cc3)ccc21 | 15 | > 130000 | > 169000 | 1.3 | 11 | > 11300 | 11.2 | inactive
Cl.Cl.N=C(N)c1ccc(-c2ccc3[nH]c(-c4ccc(C(=N)N)cc4)cc3c2)cc1 | 3 | 1180 | 6700 | 5.7 | 20 | 2330 | 23.7 | 
